ChEMBL document CHEMBL1926577, “Novel 1,3,4-heterodiazole analogues: synthesis and in-vitro antitumor activity” (2012)
Active and inactive are the calls of the source. No cut-off for these calls is given here.

What was measured:
Format in all cases: functional
[1] = Growth inhibition of human breast cancer cells after 48 hrs by coulter counter method; settings: Cancer cell lines
Summary of the method: (§1)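 NCI 60-line panel cells. Compound is dissolved in DMSO and diluted in phosphate-buffered saline, with final DMSO below 1%. It is added in duplicate wells to cultures at 6 × 10⁴ cells/ml and held at 37 °C, 5% CO₂, humidified, for 48 h. Cells are diluted 10-fold in saline, counted by Coulter counter and dilution-corrected. Vehicle controls contain PBS plus DMSO.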

CCRF-CEM = experiment: Growth inhibition of human CCRF-CEM cells at 10 uM after 48 hrs by coulter counter method; settings: read-out: GI
Summary of the method: (§2)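 NCI 60-cell-line panel, single dose. Compound dissolved first in DMSO, then diluted in phosphate-buffered saline so that every final dilution held under 1% DMSO. Duplicate wells received cells at 6 × 10⁴ cells/ml. Controls held PBS/DMSO at the same dilution. Plates were incubated 48 h at 37 °C under 5% CO₂. Cells were then diluted 10-fold in saline and counted on a Coulter counter, with counts corrected for the dilution. Results are given as percent growth inhibition.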

MOLT-4 = experiment: Growth inhibition of human MOLT4 cells at 10 uM after 48 hrs by coulter counter method; settings: MOLT-4, 48 h, read-out: GI; summary of the method: as §2
A549 = experiment: Growth inhibition of human A549 cells at 10 uM after 48 hrs by coulter counter method; settings: A549, 48 h, read-out: GI; summary of the method: as §2
EKVX = experiment: Growth inhibition of human EKVX cells at 10 uM after 48 hrs by coulter counter method; settings: read-out: GI; summary of the method: as §2
NCI-H522 = experiment: Growth inhibition of human NCI-H522 cells at 10 uM after 48 hrs by coulter counter method; settings: NCI-H522, 48 h, read-out: GI; summary of the method: as §2
SF-295 = experiment: Growth inhibition of human SF295 cells at 10 uM after 48 hrs by coulter counter method; settings: SF-295, 48 h, read-out: GI; summary of the method: as §2
SNB-75 = experiment: Growth inhibition of human SNB75 cells at 10 uM after 48 hrs by coulter counter method; settings: SNB-75, 48 h, read-out: GI; summary of the method: as §2
U-251 = experiment: Growth inhibition of human U251 cells at 10 uM after 48 hrs by coulter counter method; settings: U-251, 48 h, read-out: GI; summary of the method: as §2
SK-MEL-2 = experiment: Growth inhibition of human SK-MEL-2 cells at 10 uM after 48 hrs by coulter counter method; settings: SK-MEL-2, 48 h, read-out: GI; summary of the method: as §2
UACC-257 = experiment: Growth inhibition of human UACC257 cells at 10 uM after 48 hrs by coulter counter method; settings: UACC-257, 48 h, read-out: GI; summary of the method: as §2
UACC-62 = experiment: Growth inhibition of human UACC62 cells at 10 uM after 48 hrs by coulter counter method; settings: UACC-62, 48 h, read-out: GI; summary of the method: as §2
IGROV-1 = experiment: Growth inhibition of human IGROV1 cells at 10 uM after 48 hrs by coulter counter method; summary of the method: as §2
ACHN = experiment: Growth inhibition of human ACHN cells at 10 uM after 48 hrs by coulter counter method; settings: read-out: GI; summary of the method: as §2
SN12C = experiment: Growth inhibition of human SN12C cells at 10 uM after 48 hrs by coulter counter method; settings: read-out: GI; summary of the method: as §2
TK-10 = experiment: Growth inhibition of human TK10 cells at 10 uM after 48 hrs by coulter counter method; settings: TK-10, 48 h, read-out: GI; summary of the method: as §2
[2] = Growth inhibition of human leukemia cells after 48 hrs by coulter counter method; settings: Leukemia cell; summary of the method: as §1
[3] = Growth inhibition of human CNS cancer cells after 48 hrs by coulter counter method; settings: Cancer cell lines; summary of the method: as §1
[4] = read-out: LC50 (the source's name)

## O=C1CN2N=C(c3ccccc3)SC2=N1
[1]
  GI50: 6.9 µM
  TGI: 23.7 µM
[1]; [4]
  CC50: 71.3 µM
CCRF-CEM
  inhibition of growth at 10 µM: 88.2%
MOLT-4
  inhibition of growth at 10 µM: 37.5%
A549
  inhibition of growth at 10 µM: 39.2%
EKVX
  inhibition of growth at 10 µM: 94.5%
NCI-H522
  inhibition of growth at 10 µM: 46.5%
SF-295
  inhibition of growth at 10 µM: 90.6%
SNB-75
  inhibition of growth at 10 µM: 88.3%
U-251
  inhibition of growth at 10 µM: 58.3%
SK-MEL-2
  inhibition of growth at 10 µM: 14.1%
UACC-257
  inhibition of growth at 10 µM: 48.4%
UACC-62
  inhibition of growth at 10 µM: 27.8%
IGROV-1
  growth inhibition (GI): Active
ACHN
  inhibition of growth at 10 µM: 29.5%
SN12C
  inhibition of growth at 10 µM: 32.9%
TK-10
  inhibition of growth at 10 µM: 25.4%
[2]
  GI50: 4.1 µM
  TGI: 25.9 µM
[2]; [4]
  CC50: > 100 µM
[3]
  GI50: 8.7 µM
  TGI: 18.8 µM
[3]; [4]
  CC50: 51.3 µM
